Data: paper PMC6863157 (Investigational new drugs, 2016)

Columns and labels:
advanced solid tumors = assay: Tumor response by RECIST; assay type: in vivo, human; settings: for partial responses (PRs): melanoma patients
Procedure, shortened: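 Oral test compound was given once daily at 60 mg (21/7) or 100 mg (14/14) in 28-day cycles. Patients with measurable lesions had CT at screening and about every 8 weeks, assessed by RECIST. CR/PR was confirmed 4 weeks after first documentation. Archival tissue was typed for BRAF V600, NRAS Q61 and KRAS G12/13 mutations. Responses were summarized as frequency counts and percentages.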

[1] = tested on: RAS- or RAF-mutant FDG-PET-avid tumors; assay: FDG-PET pharmacodynamic; assay type: in vivo, human; settings: Cycle 1 Day 10–14 (on drug); 60-mg (21/7) MTD; 8 of 17
Plasma pharmacokinetics = assay type: in vivo, human; settings: for half-life: human, plasma; for CL/F apparent plasma clearance: steady state, geometric mean (%CV)
Procedure, shortened: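 Advanced solid tumor patients took oral test compound capsules once daily on 21-day on/7-day off or 14-day on/14-day off schedules in 28-day cycles. Serial plasma was sampled after the first dose (Day 1) and last dose (Day 21 or 14) of Cycle 1, plus pre-dose on Day 1 of later cycles. Analysis was by validated LC-MS/MS with noncompartmental analysis. Racc = Day 21 AUC0–24/Day 1 AUC0–24.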

[2] = tested on: phosphorylation of ERK1/2 in cell lines harboring KRAS or BRAF mutations; settings: cited from earlier work
[3] = tested on: patients with advanced solid tumors; assay: Phase Ia dose escalation/expansion: safety, DLT, MTD, adverse events; settings: oral once daily
[4] = tested on: patients with advanced solid tumors; settings: in vivo

Compound: O=C(c1ccc(F)c(F)c1Nc1ccc(I)cc1F)N1CC(O)([C@@H]2CCCCN2)C1 [cobimetinib]
- RECIST responses (advanced solid tumors; 28 patients with KRAS-mutant colorectal cancer): no responses
- patients with prolonged stable disease (SD) of five months or greater (advanced solid tumors; all tumor types): five
- partial responses (PRs) (advanced solid tumors; 60 mg on the 21/7 dosing schedule): three
- partial responses (PRs) (advanced solid tumors; 100 mg 14/14 dosing schedule): three
- duration of stable disease (advanced solid tumors; patient with adenoid cystic carcinoma): 7 months
- duration of stable disease (advanced solid tumors; patient with carcinoid): ≥ 47 months
- duration of stable disease (advanced solid tumors; patient with esophageal tumor): 6 months
- duration of stable disease (advanced solid tumors; patient with non-small cell lung cancer): 13 months
- median time on cobimetinib of responders (advanced solid tumors; seven responders, range 42–721+ days): 280 days
- FDG-PET metabolic response rate [1]: 47%
- exposure vs dose (Plasma pharmacokinetics; from 0.05 mg/kg (approximately 3.5 mg for a 70-kg adult) to 100 mg): dose-proportional
- half-life (Plasma pharmacokinetics; oral, 100 mg, t1/2 elimination half-life, 100 mg (14/14), geometric mean (range), n 13): 54 h
- half-life (Plasma pharmacokinetics; oral, mean terminal half-life, across all doses): 49 h
- half-life (Plasma pharmacokinetics; oral, terminal half-life, range, across all doses): 23 to 80 h
- median tmax (Plasma pharmacokinetics; oral, all cohorts): one to three
- CL/F apparent plasma clearance (Plasma pharmacokinetics; 60 mg (21/7), n 37): 13.8 (61) L/h
- CL/F apparent plasma clearance (Plasma pharmacokinetics; 100 mg (14/14), n 18): 14.8 (92) L/h
- effect on ERK1/2 phosphorylation [2]: inhibits the phosphorylation of ERK1/2
- maximum tolerated dose (MTD) ([3]; 14/14 dosing schedule): 100 mg
- maximum tolerated dose (MTD) ([3]; 21/7 dosing schedule): 60 mg
- incidence of edema ([4]; human): 34%
- incidence of treatment-related rash ([4]; human): 54%
- median onset of rash ([4]; human): 12 days
- median rash duration ([4]; human): 20 days
- patients with Grade ≥ 2 central serous retinopathy (CSR) ([4]; human): 5%
- patients with at least one SAE, regardless of causality ([4]; human): 42%
- patients with at least one treatment-related AE ([4]; human): 90%
- patients with dose reductions due to treatment-related rash ([4]; human): 4%
- patients with gastrointestinal disorder SAEs, regardless of causality ([4]; human): 14%
- patients with treatment-related AEs that led to dose reductions or interruption ([4]; human): 25%
- treatment-related AEs that were Grade 1–2 ([4]; human): 72%
- treatment-related rash that was Grade 1 or 2 ([4]; human): 94%
- patients who experienced DLTs [4]: four
- retinal vein occlusion [4]: no reports
- reversibility of visual adverse events [4]: reversible and resolved within one week
- symptomatic decreases in LVEF [4]: No events
